Experimental data as given in ChEMBL document CHEMBL3046702, “Herbicidal, plant growth inhibitory, and cytotoxic activities of bismuthines containing aromatic heterocycles” (J Agric Food Chem, 2003).
The source made the active and inactive calls. The calls are words filed in the database; no cut-off is given here.

What was measured:
[1] = test system: Trifolium pratense; test: Herbicidal activity against Trifolium pratense var. Kenland (red clover) assessed as inhibition of seed germination after 48 hr; format: functional, organism-based; settings: read-out: I50
[2] = test system: Lolium multiflorum; test: Herbicidal activity against Lolium multiflorum var. Gulf (Italian ryegrass) assessed as inhibition of seed germination after 48 hr; format: functional, organism-based; settings: read-out: I50
[3] = test system: Artemia salina; test: Toxicity in Artemia salina (brine shrimp) larvae assessed as mortality; format: organism-based; settings: in vivo
Method in brief: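 Brine shrimp lethality test on *Artemia salina* larvae, run across several concentrations up to a top level of 1000 µM. Mortality was scored at each concentration, and LC50 values in µM were derived from the concentration–mortality data.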

[4] = test system: Lactuca sativa; test: Herbicidal activity against Lactuca sativa var.Roman (lettuce) assessed as inhibition of seed germination after 48 hr; format: functional, organism-based; settings: read-out: I50
[5] = test system: Phaseolus vulgaris; test: Herbicidal activity against Phaseolus vulgaris assessed as inhibition of mitochondrial oxygen uptake; format: functional, organism-based; settings: read-out: I50
[6] = test system: Trifolium pratense; test: Herbicidal activity against Trifolium pratense var. Kenland (red clover) assessed as inhibition of seed respiration during germination after 72 hr by polarographic analysis; format: functional, organism-based; settings: for IC50: read-out: I50
Method in brief: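 Red clover seeds were exposed to the bismuthines during germination, with respiration followed over the imbibition time. Values were taken at 72 h as the concentration giving 50% inhibition of seed respiration, using means of three experiments.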

[7] = test system: Lolium multiflorum; test: Herbicidal activity against Lolium multiflorum var. Gulf (Italian ryegrass) seedlings assessed as root length rate at 7.5 uM after 48 hr relative to control; format: functional, organism-based
Method in brief: (§1)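 Italian ryegrass seedlings grown with 0, 0.5, 1, 3, 5, 7.5 or 10 µM of each bismuthine. Shoot and root lengths were measured at 48 h and expressed as a percentage of the average untreated control length.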

[8] = test system: Lactuca sativa; test: Herbicidal activity against Lactuca sativa var.Roman (lettuce) seedlings assessed as root length at 75 uM after 120 hr (reference value: 18 to 19 mm); format: functional, organism-based
[9] = test system: Lactuca sativa; test: Herbicidal activity against Lactuca sativa var.Roman (lettuce) assessed as inhibition of seed germination at > 48.8 uM after 48 hr; format: functional, organism-based
[10] = test system: Lactuca sativa; test: Herbicidal activity against Lactuca sativa var.Roman (lettuce) seedlings assessed as seed germination rate at 3 uM after 48 hr relative to control; format: functional, organism-based
[11] = test system: Lolium multiflorum; test: Herbicidal activity against Lolium multiflorum var. Gulf (Italian ryegrass) seedlings assessed as root length rate at 5 uM after 48 hr relative to control; format: functional, organism-based; method in brief: as §1
[12] = test system: Radical scavenging activity; test: Antioxidant activity assessed as DPPH free radical scavenging activity at 5 to 100 uM after 30 min by TLC autographic assay; format: functional
[13] = test system: Lolium multiflorum; test: Herbicidal activity against Lolium multiflorum var. Gulf (Italian ryegrass) seedlings assessed as root length rate at 3 uM after 48 hr relative to control; format: functional, organism-based; method in brief: as §1
[14] = test system: Lactuca sativa; test: Herbicidal activity against Lactuca sativa var.Roman (lettuce) seedlings assessed as seed germination rate at 0.5 uM after 48 hr relative to control; format: functional, organism-based
[15] = test system: Trifolium pratense; test: Herbicidal activity against Trifolium pratense var. Kenland (red clover) assessed as inhibition of seed germination at > 18.3 uM after 48 hr; format: functional, organism-based
[16] = test system: Lactuca sativa; test: Herbicidal activity against Lactuca sativa var.Roman (lettuce) seedlings assessed as shoot length at 5 uM after 120 hr (reference value: 27 to 31 mm); format: functional, organism-based
[17] = test system: Lactuca sativa; test: Herbicidal activity against Lactuca sativa var.Roman (lettuce) seedlings assessed as root length at 10 uM after 120 hr (reference value: 18 to 19 mm); format: functional, organism-based
[18] = test system: Lolium multiflorum; test: Herbicidal activity against Lolium multiflorum var. Gulf (Italian ryegrass) seedlings assessed as shoot length rate at 0.5 uM after 48 hr relative to control; format: functional, organism-based; method in brief: as §1
[19] = test system: Lolium multiflorum; test: Herbicidal activity against Lolium multiflorum var. Gulf (Italian ryegrass) seedlings assessed as root length rate at 0.5 uM after 48 hr relative to control; format: functional, organism-based; method in brief: as §1
[20] = test system: Lactuca sativa; test: Herbicidal activity against Lactuca sativa var.Roman (lettuce) seedlings assessed as root length at 50 uM after 120 hr (reference value: 18 to 19 mm); format: functional, organism-based
[21] = test system: Lactuca sativa; test: Herbicidal activity against Lactuca sativa var.Roman (lettuce) seedlings assessed as seed germination rate at 5 uM after 48 hr relative to control; format: functional, organism-based
[22] = test system: Lolium multiflorum; test: Herbicidal activity against Lolium multiflorum var. Gulf (Italian ryegrass) seedlings assessed as root length rate at 1 uM after 48 hr relative to control; format: functional, organism-based; method in brief: as §1
[23] = test system: Lolium multiflorum; test: Herbicidal activity against Lolium multiflorum var. Gulf (Italian ryegrass) seedlings assessed as shoot length rate at 1 uM after 48 hr relative to control; format: functional, organism-based; method in brief: as §1
[24] = test system: Lactuca sativa; test: Herbicidal activity against Lactuca sativa var.Roman (lettuce) seedlings assessed as seed germination rate at 10 uM after 48 hr relative to control; format: functional, organism-based
[25] = test system: Radical scavenging activity; test: Antioxidant activity assessed as DPPH free radical scavenging activity at 5 to 100 uM after 30 min by spectrophotometric analysis; format: functional
Method in brief: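 DPPH reduction by the compounds was read spectrophotometrically at 517 nm after 30 min. 100% DMSO served as the blank and quercetin as the reference scavenger.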

[26] = test system: Physalis ixocarpa; test: Herbicidal activity against Physalis ixocarpa assessed as inhibition of seed respiration during germination after 72 hr by polarographic analysis; format: functional, organism-based
[27] = test system: Lolium multiflorum; test: Herbicidal activity against Lolium multiflorum var. Gulf (Italian ryegrass) seedlings assessed as shoot length rate at 7.5 uM after 48 hr relative to control; format: functional, organism-based; method in brief: as §1
[28] = test system: Lactuca sativa; test: Herbicidal activity against Lactuca sativa var.Roman (lettuce) seedlings assessed as root length at 5 uM after 120 hr (reference value: 18 to 19 mm); format: functional, organism-based
[29] = test system: Lactuca sativa; test: Herbicidal activity against Lactuca sativa var.Roman (lettuce) seedlings assessed as shoot length at 75 uM after 120 hr (reference value: 27 to 31 mm); format: functional, organism-based
[30] = test system: Lactuca sativa; test: Herbicidal activity against Lactuca sativa var.Roman (lettuce) seedlings assessed as root length at 25 uM after 120 hr (reference value: 18 to 19 mm); format: functional, organism-based
[31] = test system: Lolium multiflorum; test: Herbicidal activity against Lolium multiflorum var. Gulf (Italian ryegrass) assessed as inhibition of seed respiration during germination after 72 hr by polarographic analysis; format: functional, organism-based
[32] = test system: Lactuca sativa; test: Herbicidal activity against Lactuca sativa var.Roman (lettuce) assessed as inhibition of seed germination at > 36.6 uM after 48 hr; format: functional, organism-based
[33] = test system: Lactuca sativa; test: Herbicidal activity against Lactuca sativa var.Roman (lettuce) seedlings assessed as seed germination rate at 7.5 uM after 48 hr relative to control; format: functional, organism-based
[34] = test system: Lactuca sativa; test: Herbicidal activity against Lactuca sativa var.Roman (lettuce) seedlings assessed as shoot length at 10 uM after 120 hr (reference value: 27 to 31 mm); format: functional, organism-based
[35] = test system: Lolium multiflorum; test: Herbicidal activity against Lolium multiflorum var. Gulf (Italian ryegrass) seedlings assessed as shoot length rate at 3 uM after 48 hr relative to control; format: functional, organism-based; method in brief: as §1
[36] = test system: Lolium multiflorum; test: Herbicidal activity against Lolium multiflorum var. Gulf (Italian ryegrass) seedlings assessed as shoot length rate at 5 uM after 48 hr relative to control; format: functional, organism-based; method in brief: as §1
[37] = test system: Lolium multiflorum; test: Herbicidal activity against Lolium multiflorum var. Gulf (Italian ryegrass) seedlings assessed as shoot length rate at 10 uM after 48 hr relative to control; format: functional, organism-based; method in brief: as §1
[38] = test system: Lactuca sativa; test: Herbicidal activity against Lactuca sativa var.Roman (lettuce) seedlings assessed as seed germination rate at 1 uM after 48 hr relative to control; format: functional, organism-based
[39] = test system: Lolium multiflorum; test: Herbicidal activity against Lolium multiflorum var. Gulf (Italian ryegrass) seedlings assessed as root length rate at 10 uM after 48 hr relative to control; format: functional, organism-based; method in brief: as §1

TRIS(2-THIENYL)BISMUTH
IC50 [1]: 12.4 µM | IC50 [2]: 36 µM | LC50 [3]: > 1000 µM | IC50 [4]: 49.7 µM | IC50 [5]: 35 µM | IC50 [6]: 13.5 µM

TRIS(1-METHYL-2-PYRROLYL)BISMUTH
IC50 [1]: 7.5 µM | IC50 [2]: 33.8 µM | LC50 [3]: 638 µM | IC50 [4]: 34 µM | IC50 [5]: 17.1 µM | IC50 [6]: 8.4 µM

TRIS(2-FURYL)BISMUTH
Activity [7]: 44% | Activity [8]: 0 mm | inhibition [9]: 100% | Activity [10]: 80% | Activity [11]: 66% | Activity [12]: Active | Activity [13]: 86% | Activity [14]: 95% | inhibition [15]: 100% | Activity [16]: 24 mm | Activity [17]: 7 mm | Activity [18]: 82% | Activity [19]: 78% | Activity [20]: 0 mm | Activity [21]: 70% | Activity [22]: 70% | Activity [23]: 75% | Activity [24]: 35% | Activity [25]: Active | inhibition [26]: Active | Activity [27]: 53% | Activity [28]: 32 mm | Activity [29]: 0 mm | Activity [30]: 0 mm | inhibition [31]: inactive | inhibition [32]: Active | Activity [33]: 35% | Activity [34]: 11 mm | Activity [35]: 79% | Activity [36]: 55% | Activity [37]: 24% | Activity [38]: 95% | Activity [39]: 30% | inhibition [6]: Dose-dependent effect
